Consider 27 compounds from ChEMBL document CHEMBL3102802, “Synthesis, modelling and biological characterization of 3-substituted-1H-indoles as ligands of GluN2B-containing N-methyl-d-aspartate receptors” (Bioorg Med Chem, 2014).

Where only a bound is given, the exact number is not on record here.

One may read the ED50 as the dose at which the effect has come halfway, by size or by number of responders. In general, IC50 refers to the concentration needed to halve the response being measured. As a reminder, the inhibition is the change of the read-out against control, counted positive when it falls.

Experiment [1] has as its system Mus musculus. Briefly: Anticonvulsant activity in ip dosed sound-induced DBA/2 mouse seizure model assessed as clonus phase latency. Format: functional. The following applies: DBA/2, ip. The essentials:
(§1)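 DBA/2 mice (8–12 g, 22–25 days old, either sex), groups of 10. Compound given ip at 0.1 mL/10 g in 50% DMSO/50% saline; vehicle controls. Auditory stimulus (12–16 kHz, 109 dB) applied 30 min later for 60 s or until tonic extension, after 60 s habituation. Latency to and incidence of seizure phases scored; Fisher's exact test. ED50 by Litchfield–Wilcoxon.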

Experiment [2] concerns the target Glutamate receptor ionotropic, NMDA 2B (Rattus norvegicus, UniProt Q00960). Briefly: Displacement of [3H]Ifenprodil from NMDA receptor GluN2B subunit in Wistar rat cerebral cortex. It counts as tissue-based.
Experiment [3] deals with Glutamate receptor ionotropic, NMDA 2B (Rattus norvegicus) (UniProt Q00960). As to the kind of experiment: Displacement of [3H]Ifenprodil from NMDA receptor GluN2B subunit in Wistar rat cerebral cortex at 0.1 uM. Format: tissue-based. For orientation: Loss of bound radioactivity is the signal in a displacement assay; it reports binding, not function.
Sequence of Glutamate receptor ionotropic, NMDA 2B (Rattus norvegicus) (Q00960 27-1482 limits assumed): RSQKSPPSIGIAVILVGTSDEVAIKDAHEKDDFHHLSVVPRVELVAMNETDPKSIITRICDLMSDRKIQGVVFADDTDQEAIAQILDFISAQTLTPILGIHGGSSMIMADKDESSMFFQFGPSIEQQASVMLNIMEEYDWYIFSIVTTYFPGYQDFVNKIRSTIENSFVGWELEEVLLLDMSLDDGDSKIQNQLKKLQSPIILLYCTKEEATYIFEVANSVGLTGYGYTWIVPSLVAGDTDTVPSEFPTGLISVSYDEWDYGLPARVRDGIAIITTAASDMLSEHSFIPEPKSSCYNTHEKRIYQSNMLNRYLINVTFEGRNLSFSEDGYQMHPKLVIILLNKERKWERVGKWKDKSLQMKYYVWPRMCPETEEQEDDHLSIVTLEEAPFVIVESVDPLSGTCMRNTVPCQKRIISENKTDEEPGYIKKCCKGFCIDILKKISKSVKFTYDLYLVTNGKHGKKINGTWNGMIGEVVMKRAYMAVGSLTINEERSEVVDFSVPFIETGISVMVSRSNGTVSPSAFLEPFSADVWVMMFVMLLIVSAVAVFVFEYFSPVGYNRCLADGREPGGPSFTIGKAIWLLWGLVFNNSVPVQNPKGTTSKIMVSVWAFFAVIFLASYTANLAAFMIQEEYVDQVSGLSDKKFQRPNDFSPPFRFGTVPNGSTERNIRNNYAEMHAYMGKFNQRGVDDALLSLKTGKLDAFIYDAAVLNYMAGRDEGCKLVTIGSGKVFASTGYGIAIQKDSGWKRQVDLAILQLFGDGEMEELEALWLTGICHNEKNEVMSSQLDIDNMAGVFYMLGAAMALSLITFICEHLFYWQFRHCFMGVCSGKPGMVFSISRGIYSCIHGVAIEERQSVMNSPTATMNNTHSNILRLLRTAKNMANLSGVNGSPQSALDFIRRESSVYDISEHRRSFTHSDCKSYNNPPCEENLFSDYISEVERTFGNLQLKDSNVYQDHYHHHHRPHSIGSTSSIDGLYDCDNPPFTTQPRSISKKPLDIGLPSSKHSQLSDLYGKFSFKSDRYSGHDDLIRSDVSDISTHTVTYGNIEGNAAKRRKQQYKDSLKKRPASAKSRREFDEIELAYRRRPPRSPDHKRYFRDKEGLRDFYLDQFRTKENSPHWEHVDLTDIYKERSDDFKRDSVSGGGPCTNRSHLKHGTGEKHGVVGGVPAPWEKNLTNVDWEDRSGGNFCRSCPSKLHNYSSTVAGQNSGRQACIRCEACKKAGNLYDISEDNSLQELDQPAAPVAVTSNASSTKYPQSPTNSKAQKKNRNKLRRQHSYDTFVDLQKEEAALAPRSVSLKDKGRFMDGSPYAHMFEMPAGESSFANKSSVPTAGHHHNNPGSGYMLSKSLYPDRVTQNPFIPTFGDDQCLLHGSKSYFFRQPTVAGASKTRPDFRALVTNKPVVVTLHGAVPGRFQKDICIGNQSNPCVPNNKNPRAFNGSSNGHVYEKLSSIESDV
Experiment [4] addresses Glutamate receptor ionotropic, NMDA 2B (Mus musculus) (UniProt Q01097). Briefly: Antagonist activity at NMDA receptor GluN2B subunit in FVB mouse CA1 pyramidal neurons assessed as reversible reduction of excitatory post synaptic current amplitude at 50 nM at holding potential of -60 mV measured for 5 mins by patch clamp technique in presence of Mg2+free ACSF relative to control. The arrangement: scale not given: the % may be the effect or the level left. The conditions noted are these: Pyramidal neuron. It counts as cell-based. The essentials: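 Whole-cell recordings of NMDA receptor-mediated EPSCs in mouse hippocampal slices, with glycine (10 µM) and bicuculline (5 µM) in the bath. Compound applied for 5 min, then washed out. EPSC amplitude taken as peak minus baseline and measured over 5 min in control and in drug for each neuron. Expressed as % of control, n = 4; unpaired Student's t test.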

The subject of experiment [5] is Mus musculus. As to the kind of experiment: Anticonvulsant activity in ip dosed sound-induced DBA/2 mouse seizure model assessed as tonus phase latency. The conditions noted are these: DBA/2, ip. It counts as functional. The gist of the method: as §1
Experiment [6] in a line: Antioxidant activity of the compound assessed as inhibition of ABTS radicals at 17 uM after 20 mins by spectrophotometric analysis. Format: functional. The essentials: (§2)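 ABTS radical cation generated from ABTS and potassium persulfate in 0.1 M phosphate buffer pH 7.0, left 16 h in the dark at room temperature. Blank absorbance at 734 nm adjusted to about 1.0. Samples from 2 mM stocks in MeOH/phosphate buffer 1:1. A734 read at room temperature after exactly 20 min. %inhibition = (Ablank − Asample)/Ablank, mean of triplicates.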

Experiment [7] is described as follows: Antioxidant activity of the compound assessed as inhibition of ABTS radicals at 9 uM after 20 mins by spectrophotometric analysis. It counts as functional. The gist of the method:
as §2

Experiment [8] can be described thus: Antioxidant activity of the compound assessed as inhibition of ABTS radicals after 20 mins by spectrophotometric analysis. It counts as functional. The essentials:
as §2

The nature of experiment [9]: Antioxidant activity of the compound assessed as inhibition of ABTS radicals at 33 uM after 20 mins by spectrophotometric analysis. It counts as functional.
Experiment [10] addresses Glutamate receptor ionotropic, NMDA 2B (Rattus norvegicus) (UniProt Q00960). As to the kind of experiment: Displacement of [3H]Ifenprodil from NMDA receptor GluN2B subunit in Wistar rat cerebral cortex at 10 uM. It counts as tissue-based.
Experiment [11] addresses Glutamate receptor ionotropic, NMDA 2B (Homo sapiens, UniProt Q05586+Q13224). As to the kind of experiment: Inhibition of NMDA receptor GluN2B subunit (unknown origin).

Sequence of Glutamate receptor ionotropic, NMDA 2B (Rattus norvegicus, UniProt Q00960) (Q00960 whole entry): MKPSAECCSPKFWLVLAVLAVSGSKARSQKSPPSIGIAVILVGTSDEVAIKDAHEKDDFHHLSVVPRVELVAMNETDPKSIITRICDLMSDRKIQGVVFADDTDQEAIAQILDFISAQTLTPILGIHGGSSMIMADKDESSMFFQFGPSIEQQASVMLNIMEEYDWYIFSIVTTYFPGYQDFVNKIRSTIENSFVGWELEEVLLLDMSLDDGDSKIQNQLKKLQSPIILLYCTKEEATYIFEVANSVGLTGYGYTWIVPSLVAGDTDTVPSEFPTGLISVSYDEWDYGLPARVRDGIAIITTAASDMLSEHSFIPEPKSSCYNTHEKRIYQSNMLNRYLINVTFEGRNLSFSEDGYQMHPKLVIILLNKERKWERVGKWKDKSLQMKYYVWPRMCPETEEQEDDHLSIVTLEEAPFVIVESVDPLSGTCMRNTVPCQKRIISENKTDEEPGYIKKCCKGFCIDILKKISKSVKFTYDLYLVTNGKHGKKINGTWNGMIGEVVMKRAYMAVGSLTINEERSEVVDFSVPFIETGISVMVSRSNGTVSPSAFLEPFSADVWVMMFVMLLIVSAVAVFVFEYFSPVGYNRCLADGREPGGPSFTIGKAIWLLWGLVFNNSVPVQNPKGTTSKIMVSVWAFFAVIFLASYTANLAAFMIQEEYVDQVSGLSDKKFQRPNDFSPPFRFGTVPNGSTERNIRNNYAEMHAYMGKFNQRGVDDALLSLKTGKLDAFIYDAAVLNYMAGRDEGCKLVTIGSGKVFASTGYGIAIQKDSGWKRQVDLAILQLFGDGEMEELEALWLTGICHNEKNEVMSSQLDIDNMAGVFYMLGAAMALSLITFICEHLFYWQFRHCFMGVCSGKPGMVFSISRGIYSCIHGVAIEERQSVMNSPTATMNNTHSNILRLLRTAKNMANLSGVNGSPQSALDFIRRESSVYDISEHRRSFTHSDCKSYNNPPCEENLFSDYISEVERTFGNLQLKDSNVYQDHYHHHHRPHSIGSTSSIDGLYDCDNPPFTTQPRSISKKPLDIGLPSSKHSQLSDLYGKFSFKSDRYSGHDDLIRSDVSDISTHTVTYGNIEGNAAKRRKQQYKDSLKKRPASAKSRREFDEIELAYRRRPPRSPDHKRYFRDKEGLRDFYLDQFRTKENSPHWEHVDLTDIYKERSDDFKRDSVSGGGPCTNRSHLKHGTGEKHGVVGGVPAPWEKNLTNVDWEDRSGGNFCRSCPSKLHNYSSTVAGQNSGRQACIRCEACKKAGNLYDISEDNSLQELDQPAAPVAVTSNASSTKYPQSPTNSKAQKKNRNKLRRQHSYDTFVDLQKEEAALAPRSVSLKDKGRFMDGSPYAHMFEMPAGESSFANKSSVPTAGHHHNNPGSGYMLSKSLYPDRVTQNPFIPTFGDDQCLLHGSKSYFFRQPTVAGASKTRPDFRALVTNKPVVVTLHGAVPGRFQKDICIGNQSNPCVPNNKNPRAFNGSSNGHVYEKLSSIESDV
Sequence of Glutamate receptor ionotropic, NMDA 2B (Homo sapiens, UniProt Q05586+Q13224) (Q13224 whole entry, one chain of several): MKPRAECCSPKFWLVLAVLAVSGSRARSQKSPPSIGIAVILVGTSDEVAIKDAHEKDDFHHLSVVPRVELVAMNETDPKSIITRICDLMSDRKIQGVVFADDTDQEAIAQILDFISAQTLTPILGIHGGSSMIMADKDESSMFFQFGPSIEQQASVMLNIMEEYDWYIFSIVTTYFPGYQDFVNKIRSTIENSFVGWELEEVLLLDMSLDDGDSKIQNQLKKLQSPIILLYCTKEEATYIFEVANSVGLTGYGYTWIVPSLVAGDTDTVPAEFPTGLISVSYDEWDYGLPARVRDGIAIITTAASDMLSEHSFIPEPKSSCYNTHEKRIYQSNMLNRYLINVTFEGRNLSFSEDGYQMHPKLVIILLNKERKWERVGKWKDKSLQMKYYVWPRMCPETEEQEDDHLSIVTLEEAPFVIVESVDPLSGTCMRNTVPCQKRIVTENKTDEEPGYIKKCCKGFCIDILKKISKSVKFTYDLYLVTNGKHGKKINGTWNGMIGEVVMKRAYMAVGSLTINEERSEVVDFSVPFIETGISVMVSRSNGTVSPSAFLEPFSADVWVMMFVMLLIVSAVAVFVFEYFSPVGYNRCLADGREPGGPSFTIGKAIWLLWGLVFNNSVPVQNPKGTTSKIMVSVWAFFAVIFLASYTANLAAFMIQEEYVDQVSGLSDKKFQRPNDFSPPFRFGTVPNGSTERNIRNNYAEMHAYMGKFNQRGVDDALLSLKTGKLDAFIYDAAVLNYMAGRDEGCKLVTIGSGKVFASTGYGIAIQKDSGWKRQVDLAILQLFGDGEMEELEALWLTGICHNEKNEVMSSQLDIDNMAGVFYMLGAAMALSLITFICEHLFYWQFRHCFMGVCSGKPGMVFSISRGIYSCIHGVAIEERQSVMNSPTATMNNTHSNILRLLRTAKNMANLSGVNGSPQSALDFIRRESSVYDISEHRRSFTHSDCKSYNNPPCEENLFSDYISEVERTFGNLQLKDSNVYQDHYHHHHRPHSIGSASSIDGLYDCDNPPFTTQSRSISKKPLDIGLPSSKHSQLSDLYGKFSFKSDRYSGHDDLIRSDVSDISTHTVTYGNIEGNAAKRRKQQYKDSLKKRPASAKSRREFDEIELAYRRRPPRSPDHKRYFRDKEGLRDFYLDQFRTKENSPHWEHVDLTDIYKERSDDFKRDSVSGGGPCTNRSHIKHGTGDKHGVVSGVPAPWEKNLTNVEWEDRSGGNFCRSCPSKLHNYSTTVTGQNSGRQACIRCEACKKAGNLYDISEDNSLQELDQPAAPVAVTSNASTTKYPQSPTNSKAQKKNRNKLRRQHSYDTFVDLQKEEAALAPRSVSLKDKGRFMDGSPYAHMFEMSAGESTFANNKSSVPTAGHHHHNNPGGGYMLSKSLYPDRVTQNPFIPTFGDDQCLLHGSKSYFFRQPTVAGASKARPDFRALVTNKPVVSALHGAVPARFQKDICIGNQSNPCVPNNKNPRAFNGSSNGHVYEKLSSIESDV

Consider `O=C(CN1CCC(Cc2ccccc2)CC1)c1c[nH]c2cc(O)c(O)cc12`, for which the figures for the median effective dose (ED50) with Mus musculus [1] and in the experiment with Mus musculus [5] were 89.4 µmol/kg and 76.7 µmol/kg, respectively. For the same compound, the IC50 in [2] came to 5.5 nM. Also, in [3], the inhibition came out at 91%. In experiment [4], the Activity came out at 57%.

In the case of `CS(=O)(=O)Nc1ccc2[nH]cc(C(=O)C(=O)N3CCC(Cc4ccc(F)cc4)CC3)c2c1`, the inhibition in [3] was 4%.

`COc1ccc2c(C(=O)C(=O)N3CCC(Cc4ccc(F)cc4)CC3)c[nH]c2c1` yielded an inhibition in experiment [3] of 27%.

Compound `Nc1ccc2[nH]cc(C(=O)CN3CCC(Cc4ccc(F)cc4)CC3)c2c1` showed an inhibition in experiment [3] of 33%.

On to `O=C(C(=O)N1CCC(Cc2ccc(F)cc2)CC1)c1c[nH]c2cc(O)ccc12`, for which the IC50 in experiment [2] is 20 nM. In experiment [3], this compound came in with an inhibition of 61%.

In [2], `O=C(CN1CCC(Cc2ccc(F)cc2)CC1)c1c[nH]c2cc(O)ccc12` displayed an IC50 of 9.1 nM. In experiment [3], this compound displayed an inhibition of 82%.

With `Oc1cc2cc[nH]c2cc1O`, the inhibition was more than 84.4% in experiment [6], 54.4% in experiment [7] and “Dose-dependent effect” in experiment [8].

`COc1cc2[nH]cc(C(=O)CN3CCC(Cc4ccccc4)CC3)c2cc1OC` had an inhibition in [3] of 1%.

`CS(=O)(=O)Nc1ccc2c(C(=O)CN3CCC(Cc4ccc(F)cc4)CC3)c[nH]c2c1` came in with an IC50 in [2] of 9.4 nM. In experiment [3], this compound registered an inhibition of 81%.

For `Oc1ccc2cc[nH]c2c1`, the inhibition was 83% in [7], more than 89.8% in [9] and “Dose-dependent effect” in experiment [8].

On to `COc1ccc2[nH]cc(C(=O)C(=O)N3CCC(Cc4ccc(F)cc4)CC3)c2c1`, for which the inhibition in experiment [10] stood at 35%.

For the compound `CS(=O)(=O)Nc1ccc2[nH]cc(C(=O)CN3CCC(Cc4ccc(F)cc4)CC3)c2c1`, the inhibition in experiment [3] turned out to be 10%.

Consider `Oc1ccc2[nH]ccc2c1`, for which the inhibition was 79.8% in experiment [7], more than 90.1% in experiment [9] and “Dose-dependent effect” in experiment [8].

The compound `Nc1ccc2c(C(=O)CN3CCC(Cc4ccc(F)cc4)CC3)c[nH]c2c1` returned an inhibition in experiment [3] of 12%.

The compound `O=C(CN1CCC(Cc2ccccc2)CC1)c1c[nH]c2ccccc12` registered a 50% inhibitory concentration (IC50) in [11] of 769 nM.

Regarding `O=C(O)c1cc(O)c(O)c(O)c1`, the inhibition in experiment [6] is more than 94.1%; in experiment [7], 61.6%; in [9], more than 93.9%; in experiment [8], “Dose-dependent effect”.

In turn, `O=C(C(=O)N1CCC(Cc2ccc(F)cc2)CC1)c1c[nH]c2ccc(O)cc12` gave an inhibition in experiment [3] of 11%.

For the compound `O=C(C(=O)N1CCC(Cc2ccccc2)CC1)c1c[nH]c2cc(O)c(O)cc12`, the inhibition in experiment [3] is 40%.

In the case of `COc1ccc2[nH]cc(C(=O)CN3CCC(Cc4ccc(F)cc4)CC3)c2c1`, the inhibition in [10] worked out at 73%.

For `COc1cc2[nH]cc(C(=O)C(=O)N3CCC(Cc4ccccc4)CC3)c2cc1OC`, the inhibition in [10] amounted to 9%.

For the compound `c1ccc2[nH]ccc2c1`, the inhibition in [9] was 25.6%; in experiment [8] it was “Dose-dependent effect”.

The compound `O=C(CN1CCC(Cc2ccc(F)cc2)CC1)c1c[nH]c2cc(O)c(O)cc12` gave an IC50 in experiment [2] of 30 nM. For the same compound, the inhibition in [3] was found to be 84%.

`O=C(C(=O)N1CCC(Cc2ccc(F)cc2)CC1)c1c[nH]c2cc(O)c(O)cc12` showed an inhibition in experiment [3] of 38%.

`CS(=O)(=O)Nc1ccc2c(C(=O)C(=O)N3CCC(Cc4ccc(F)cc4)CC3)c[nH]c2c1` gave an IC50 in experiment [2] of 18 nM. In experiment [3], this compound gave an inhibition of 67%.

With `O=C(O)/C=C/c1ccc(O)c(O)c1`, the inhibition in experiment [6] is 71.5%; in experiment [9] it was more than 93.4%; in [8], “Dose-dependent effect”.

Consider `O=C(CN1CCC(Cc2ccc(F)cc2)CC1)c1c[nH]c2ccc(O)cc12`, for which, in [2], the 50% inhibitory concentration (IC50) turned out to be 51 nM. Moreover, the inhibition in [3] is 60%.

`COc1ccc2c(C(=O)CN3CCC(Cc4ccc(F)cc4)CC3)c[nH]c2c1` returned an inhibition in experiment [10] of 82%.
